Results as given in ChEMBL document CHEMBL4229344 (Eur J Med Chem, 2018).

How the values were obtained:
[1] = biological target: Casein kinase I isoform delta (Homo sapiens) (UniProt P48730); experiment: Binding affinity to wild-type human full length CSNK1D (M1 to K409 residues) expressed in bacterial expression system assessed as residual binding level at 1 uM by Kinomescan method relative to control
In short: (§1)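 Single-concentration (1 μM) competition-binding screen run by KINOMEscan against a panel of 468 purified kinases and mutants. The read-out is the relative binding activity of the test compound to each kinase.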

[2] = biological target: Serine/threonine-protein kinase WNK2 (Homo sapiens) (UniProt Q9Y3S1); experiment: Binding affinity to wild-type human partial length WNK2 (V47 to D482 residues) expressed in mammalian expression system assessed as residual binding level at 1 uM by Kinomescan method relative to control
[3] = biological target: Ribosomal protein S6 kinase alpha-3 (Homo sapiens) (UniProt P51812); experiment: Binding affinity to wild-type human partial length N-terminal RSK2 kinase domain 1 (M1 to D394 residues) expressed in mammalian expression system assessed as residual binding level at 1 uM by Kinomescan method relative to control
[4] = biological target: Serine/threonine-protein kinase/endoribonuclease IRE1 (Homo sapiens) (UniProt O75460); experiment: Binding affinity to wild-type human partial length ERN1 (S551 to E852 residues) expressed in mammalian expression system assessed as residual binding level at 1 uM by Kinomescan method relative to control
[5] = biological target: Tyrosine-protein kinase Fgr (Homo sapiens) (UniProt P09769); experiment: Binding affinity to wild-type human partial length FGR (L233 to T529 residues) expressed in bacterial expression system assessed as residual binding level at 1 uM by Kinomescan method relative to control
In short: (§2)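 Kinome-wide competition binding screen against a panel of 468 purified kinases/mutants, with the test compound at a single concentration of 1 μM. Read-out is the relative binding activity of each kinase in the presence of compound.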

[6] = biological target: Tyrosine-protein kinase JAK1 (Homo sapiens) (UniProt P23458); experiment: Binding affinity to wild-type human partial length JAK1 JH1 catalytic domain (V856 to K1154 residues) expressed in bacterial expression system assessed as residual binding level at 1 uM by Kinomescan method relative to control
[7] = biological target: Macrophage colony-stimulating factor 1 receptor (Homo sapiens) (UniProt P07333); experiment: Binding affinity to wild-type human partial length autoinhibited CSF1R (Y538 to S939 residues) expressed in mammalian expression system assessed as residual binding level at 1 uM by Kinomescan method relative to control
[8] = biological target: Serine/threonine-protein kinase 33 (Homo sapiens) (UniProt Q9BYT3); experiment: Binding affinity to wild-type human full length STK33 (M1 to L514 residues) expressed in bacterial expression system assessed as residual binding level at 1 uM by Kinomescan method relative to control
In short: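 KINOMEscan competition binding against 468 purified kinases/mutants, test compound at 1 µM; residual binding relative to control.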

[9] = system: Tyrosine-protein kinase ABL1 (Homo sapiens), P00519 [T315I]; experiment: Binding affinity to human phosphorylated ABL1 T315I mutant (S229 to K512 residues) expressed in mammalian expression system assessed as residual binding level at 1 uM by Kinomescan method relative to control; in short: as §1
[10] = biological target: Dual specificity mitogen-activated protein kinase kinase 7 (Homo sapiens) (UniProt O14733); experiment: Binding affinity to wild-type human full length MKK7 (M1 to R419 residues) expressed in mammalian expression system assessed as residual binding level at 1 uM by Kinomescan method relative to control
In short: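 Single-concentration KINOMEscan (DiscoverX) binding screen at 1 μM against a panel of 468 purified kinases and mutants. The read-out is binding relative to control.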

[11] = biological target: Platelet-derived growth factor receptor beta (Homo sapiens, UniProt P09619); experiment: Inhibition of TEL-fused PDGFRbeta (unknown origin) expressed in mouse BA/F3 cells assessed as growth inhibition after 72 hrs by CellTiter-Glo or CCK-8 assay; assay type: cell-based
In short: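 Parental BaF3 or IL-3-independent TEL-kinase BaF3 lines, made by retroviral infection and puromycin selection, grown in RPMI 1640 with 10% FBS. Cells seeded at 1–3 × 10^4 cells/mL with serial compound concentrations for 72 h. Viability read by CellTiter-Glo luminescence or CCK-8 absorbance at 450/655 nm and normalised to DMSO. GI50 obtained by triplicate testing with linear regression. Selectivity is the ratio of the two GI50 values.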

[12] = system: NCI-H1703; experiment: Antiproliferative activity against human NCI-H1703 cells after 72 hrs in presence of PDGF-AA by CellTiter-Glo or CCK-8 assay; assay type: functional; details: NCI-H1703, 72 h
In short: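 Cells in RPMI 1640 with 10% FBS at 37 °C, 5% CO2, seeded at 1–3 × 10^4 cells/mL with serial compound dilutions for 72 h. Viability read by CellTiter-Glo luminescence or CCK-8 absorbance (450/655 nm), normalized to DMSO control.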

[13] = system: Receptor-type tyrosine-protein kinase FLT3 (Homo sapiens), P36888 [K663Q]; experiment: Binding affinity to human partial length FLT3 K663Q mutant (V592 to Y969 residues) expressed in bacterial expression system assessed as residual binding level at 1 uM by Kinomescan method relative to control
In short: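 Kinome-wide single-concentration binding screen (KINOMEscan) at 1 μM against a panel of 468 purified kinases and mutants. Read-out is relative binding of each kinase compared with control. Selectivity across the panel was summarised as an S(10) score.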

[14] = biological target: Leukocyte tyrosine kinase receptor (Homo sapiens) (UniProt P29376); experiment: Binding affinity to wild-type human partial length LTK (P422 to S744 residues) expressed in bacterial expression system assessed as residual binding level at 1 uM by Kinomescan method relative to control; in short: as §2
[15] = biological target: Tyrosine-protein kinase ABL1 (Homo sapiens, UniProt P00519); experiment: Binding affinity to wild-type human phosphorylated ABL1 (S229 to K512 residues) expressed in mammalian expression system assessed as residual binding level at 1 uM by Kinomescan method relative to control
[16] = biological target: Myosin-IIIa (Homo sapiens) (UniProt Q8NEV4); experiment: Binding affinity to wild-type human partial length MYO3A (M1 to K338 residues) expressed in bacterial expression system assessed as residual binding level at 1 uM by Kinomescan method relative to control; in short: as §2
[17] = biological target: CDK4/Cyclin D3 (Homo sapiens) (UniProt P11802+P30281); experiment: Binding affinity to wild-type human full length CDK4/cyclinD3 (M1 to E303 residues) expressed in mammalian expression system assessed as residual binding level at 1 uM by Kinomescan method relative to control; in short: as §1
[18] = biological target: Cytoplasmic tyrosine-protein kinase BMX (Homo sapiens) (UniProt P51813); experiment: Binding affinity to wild-type human full length BMX (M1 to H675 residues) expressed in bacterial expression system assessed as residual binding level at 1 uM by Kinomescan method relative to control; in short: as §1
[19] = biological target: Activin receptor type-1-like (Homo sapiens) (UniProt P37023); experiment: Binding affinity to wild-type human ACVRL1 (L164 to Q503 residues) expressed in bacterial expression system assessed as residual binding level at 1 uM by Kinomescan method relative to control; in short: as §1

Chain of Tyrosine-protein kinase JAK1 (Homo sapiens) (P23458 whole entry, the tested form may be a part): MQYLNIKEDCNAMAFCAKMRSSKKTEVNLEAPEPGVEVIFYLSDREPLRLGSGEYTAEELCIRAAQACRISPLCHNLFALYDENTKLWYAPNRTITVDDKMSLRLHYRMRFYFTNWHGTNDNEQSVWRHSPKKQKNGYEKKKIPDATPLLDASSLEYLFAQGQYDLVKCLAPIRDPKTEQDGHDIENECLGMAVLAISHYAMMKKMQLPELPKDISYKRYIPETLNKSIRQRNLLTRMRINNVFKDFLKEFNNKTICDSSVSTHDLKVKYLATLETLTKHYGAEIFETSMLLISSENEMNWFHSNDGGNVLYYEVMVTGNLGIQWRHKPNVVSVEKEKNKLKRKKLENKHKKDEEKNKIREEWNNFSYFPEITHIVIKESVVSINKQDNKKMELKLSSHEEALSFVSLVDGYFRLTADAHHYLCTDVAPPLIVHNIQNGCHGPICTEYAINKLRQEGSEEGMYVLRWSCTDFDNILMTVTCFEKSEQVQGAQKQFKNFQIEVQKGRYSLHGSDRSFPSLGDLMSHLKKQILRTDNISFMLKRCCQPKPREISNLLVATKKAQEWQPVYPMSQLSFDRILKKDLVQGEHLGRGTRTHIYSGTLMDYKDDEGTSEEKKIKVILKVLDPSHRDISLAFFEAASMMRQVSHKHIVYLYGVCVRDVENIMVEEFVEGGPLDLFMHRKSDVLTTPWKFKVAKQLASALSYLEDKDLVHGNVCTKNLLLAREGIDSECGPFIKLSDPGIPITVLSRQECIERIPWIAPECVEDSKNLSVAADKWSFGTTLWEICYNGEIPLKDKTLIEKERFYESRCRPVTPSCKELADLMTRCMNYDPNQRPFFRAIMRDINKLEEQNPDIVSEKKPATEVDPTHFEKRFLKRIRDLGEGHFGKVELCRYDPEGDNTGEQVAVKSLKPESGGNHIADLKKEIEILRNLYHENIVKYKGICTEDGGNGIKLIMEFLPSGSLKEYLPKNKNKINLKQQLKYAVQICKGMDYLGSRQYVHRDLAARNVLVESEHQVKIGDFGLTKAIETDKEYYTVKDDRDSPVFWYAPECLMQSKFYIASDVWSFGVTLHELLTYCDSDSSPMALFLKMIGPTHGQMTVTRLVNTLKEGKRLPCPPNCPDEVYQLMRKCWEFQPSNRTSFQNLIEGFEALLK
Chain of Platelet-derived growth factor receptor beta (P09619 whole entry, the tested form may be a part): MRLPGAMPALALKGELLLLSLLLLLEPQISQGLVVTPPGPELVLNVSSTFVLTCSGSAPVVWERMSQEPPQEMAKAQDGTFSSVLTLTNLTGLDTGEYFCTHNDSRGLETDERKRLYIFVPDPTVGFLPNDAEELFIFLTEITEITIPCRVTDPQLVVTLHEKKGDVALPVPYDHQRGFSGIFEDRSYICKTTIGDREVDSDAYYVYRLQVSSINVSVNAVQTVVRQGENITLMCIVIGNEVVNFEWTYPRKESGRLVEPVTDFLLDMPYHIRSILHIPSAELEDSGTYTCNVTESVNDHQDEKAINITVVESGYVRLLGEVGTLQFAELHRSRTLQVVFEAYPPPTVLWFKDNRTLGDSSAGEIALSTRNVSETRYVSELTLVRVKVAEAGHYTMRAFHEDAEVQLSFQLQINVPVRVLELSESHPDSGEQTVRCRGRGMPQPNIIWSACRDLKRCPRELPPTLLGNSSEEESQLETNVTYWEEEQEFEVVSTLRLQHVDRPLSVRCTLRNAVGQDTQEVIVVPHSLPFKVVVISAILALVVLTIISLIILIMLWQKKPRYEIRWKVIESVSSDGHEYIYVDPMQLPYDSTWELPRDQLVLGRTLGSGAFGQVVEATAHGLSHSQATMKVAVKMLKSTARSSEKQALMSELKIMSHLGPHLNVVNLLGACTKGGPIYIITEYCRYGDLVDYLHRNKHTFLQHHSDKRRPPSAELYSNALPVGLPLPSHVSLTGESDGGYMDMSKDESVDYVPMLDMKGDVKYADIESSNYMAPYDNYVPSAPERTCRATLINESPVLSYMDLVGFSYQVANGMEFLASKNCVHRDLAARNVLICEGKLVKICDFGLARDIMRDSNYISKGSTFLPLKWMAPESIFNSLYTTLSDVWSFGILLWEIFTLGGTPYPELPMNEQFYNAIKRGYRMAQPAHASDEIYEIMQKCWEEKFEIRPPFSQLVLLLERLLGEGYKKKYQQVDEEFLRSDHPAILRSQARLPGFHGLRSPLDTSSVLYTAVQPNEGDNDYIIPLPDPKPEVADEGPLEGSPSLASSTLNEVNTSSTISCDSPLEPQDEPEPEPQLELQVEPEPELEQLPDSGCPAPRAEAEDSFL
Chain of Macrophage colony-stimulating factor 1 receptor (Homo sapiens) (P07333 whole entry, the tested form may be a part): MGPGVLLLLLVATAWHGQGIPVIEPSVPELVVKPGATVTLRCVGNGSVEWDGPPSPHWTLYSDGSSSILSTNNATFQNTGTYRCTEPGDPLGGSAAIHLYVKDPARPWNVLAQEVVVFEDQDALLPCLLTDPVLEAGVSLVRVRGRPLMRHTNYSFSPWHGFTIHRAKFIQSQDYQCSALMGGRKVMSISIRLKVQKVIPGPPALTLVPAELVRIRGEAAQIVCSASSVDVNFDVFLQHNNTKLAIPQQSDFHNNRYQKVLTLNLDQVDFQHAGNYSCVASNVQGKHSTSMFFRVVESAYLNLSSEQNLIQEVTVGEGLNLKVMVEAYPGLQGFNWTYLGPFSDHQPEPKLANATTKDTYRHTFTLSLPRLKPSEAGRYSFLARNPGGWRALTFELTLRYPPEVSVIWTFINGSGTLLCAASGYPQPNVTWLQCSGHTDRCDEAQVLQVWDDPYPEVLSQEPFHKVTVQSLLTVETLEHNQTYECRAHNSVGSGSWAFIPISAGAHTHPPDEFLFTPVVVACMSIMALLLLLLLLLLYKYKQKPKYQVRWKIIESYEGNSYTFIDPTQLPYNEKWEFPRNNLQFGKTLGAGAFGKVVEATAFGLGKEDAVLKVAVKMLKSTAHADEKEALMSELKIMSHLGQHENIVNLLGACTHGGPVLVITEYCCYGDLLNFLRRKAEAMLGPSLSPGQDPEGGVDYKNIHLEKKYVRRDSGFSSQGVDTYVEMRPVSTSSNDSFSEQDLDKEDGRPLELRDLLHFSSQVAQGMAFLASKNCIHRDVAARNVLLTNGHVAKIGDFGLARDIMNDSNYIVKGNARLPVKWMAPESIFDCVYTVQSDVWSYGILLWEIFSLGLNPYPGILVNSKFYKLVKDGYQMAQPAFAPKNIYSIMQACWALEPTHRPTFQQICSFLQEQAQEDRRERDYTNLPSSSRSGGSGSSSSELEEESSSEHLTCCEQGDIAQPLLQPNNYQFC
Chain of Ribosomal protein S6 kinase alpha-3 (Homo sapiens) (P51812 whole entry, the tested form may be a part): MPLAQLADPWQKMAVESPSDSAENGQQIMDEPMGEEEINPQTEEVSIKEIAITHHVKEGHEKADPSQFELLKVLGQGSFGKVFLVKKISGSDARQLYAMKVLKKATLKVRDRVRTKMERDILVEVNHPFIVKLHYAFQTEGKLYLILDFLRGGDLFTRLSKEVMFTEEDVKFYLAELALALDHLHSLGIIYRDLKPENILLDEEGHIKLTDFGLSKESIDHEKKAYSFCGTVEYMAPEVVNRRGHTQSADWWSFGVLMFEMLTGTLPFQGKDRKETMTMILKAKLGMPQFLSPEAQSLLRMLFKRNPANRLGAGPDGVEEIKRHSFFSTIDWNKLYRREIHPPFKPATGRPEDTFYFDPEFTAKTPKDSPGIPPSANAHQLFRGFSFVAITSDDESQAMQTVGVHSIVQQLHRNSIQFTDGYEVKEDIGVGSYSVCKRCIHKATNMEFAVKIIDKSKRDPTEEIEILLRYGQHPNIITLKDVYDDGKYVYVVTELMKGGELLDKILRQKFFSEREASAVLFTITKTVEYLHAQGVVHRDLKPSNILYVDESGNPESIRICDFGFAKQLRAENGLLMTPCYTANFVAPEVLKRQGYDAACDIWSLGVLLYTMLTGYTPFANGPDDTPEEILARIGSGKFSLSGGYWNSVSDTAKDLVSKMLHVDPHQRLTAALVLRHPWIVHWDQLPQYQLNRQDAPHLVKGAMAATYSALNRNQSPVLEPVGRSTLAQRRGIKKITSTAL
Chain of Tyrosine-protein kinase Fgr (Homo sapiens) (P09769 2-529 limits assumed): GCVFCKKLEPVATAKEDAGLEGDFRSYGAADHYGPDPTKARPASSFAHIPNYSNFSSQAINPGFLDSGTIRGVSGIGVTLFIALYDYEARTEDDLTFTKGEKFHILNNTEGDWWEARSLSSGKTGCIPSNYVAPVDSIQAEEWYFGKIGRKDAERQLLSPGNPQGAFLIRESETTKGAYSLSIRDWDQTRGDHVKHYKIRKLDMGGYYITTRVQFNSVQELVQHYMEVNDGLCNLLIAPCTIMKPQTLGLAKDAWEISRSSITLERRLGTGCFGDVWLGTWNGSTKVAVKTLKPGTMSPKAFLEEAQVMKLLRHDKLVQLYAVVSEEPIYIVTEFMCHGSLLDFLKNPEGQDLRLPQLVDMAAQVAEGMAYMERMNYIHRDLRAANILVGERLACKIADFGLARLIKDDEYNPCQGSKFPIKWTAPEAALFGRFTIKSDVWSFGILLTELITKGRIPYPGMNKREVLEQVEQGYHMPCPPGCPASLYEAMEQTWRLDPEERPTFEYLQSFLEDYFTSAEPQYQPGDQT
Chain of Dual specificity mitogen-activated protein kinase kinase 7 (Homo sapiens) (O14733 whole entry, the tested form may be a part): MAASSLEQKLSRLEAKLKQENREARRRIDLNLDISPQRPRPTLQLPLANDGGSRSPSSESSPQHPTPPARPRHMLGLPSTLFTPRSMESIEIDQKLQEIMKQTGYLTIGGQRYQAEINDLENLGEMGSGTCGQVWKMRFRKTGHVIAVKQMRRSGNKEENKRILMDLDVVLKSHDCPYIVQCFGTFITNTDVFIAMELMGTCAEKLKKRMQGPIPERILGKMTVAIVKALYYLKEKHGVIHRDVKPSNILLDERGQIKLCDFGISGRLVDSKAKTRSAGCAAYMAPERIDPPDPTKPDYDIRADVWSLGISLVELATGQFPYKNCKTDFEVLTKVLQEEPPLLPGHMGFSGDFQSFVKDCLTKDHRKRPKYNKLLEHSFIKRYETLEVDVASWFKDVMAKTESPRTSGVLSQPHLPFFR

Cc1ccc(NC(=O)c2ccc(CN(CCN(C)C)C(=O)c3cccnc3)cc2)cc1Nc1nccc(-c2cccnc2)n1
Activity [1]: 95%
Activity [2]: 100%
Activity [3]: 100%
Activity [4]: 96%
Activity [5]: 91%
Activity [6]: 100%
Activity [7]: 100%
Activity [8]: 89%
Activity [9]: 100%
Activity [10]: 100%
GI50 [11]: 2900 nM
GI50 [12]: 2990 nM
Activity [13]: 93%
Activity [14]: 87%
Activity [15]: 73%
Activity [16]: 92%
Activity [17]: 100%
Activity [18]: 100%
Activity [19]: 100%
